# Measured values taken from ChEMBL document CHEMBL4257551, “Glycyrrhizic acid from licorice down-regulates inflammatory responses via blocking MAPK and PI3K/Akt-dependent NF-κB signalling pathways in TPA-induced skin inflammation” (2018).
# The source made the active and inactive calls. The rule behind the calls is not given here.
# Key:
# [1] = tested on: Mus musculus; experiment: Antiinflammatory activity against TPA-induced ear edema in BALB/c mouse assessed as decrease in ear punches at 150 mM administered topically for 15 mins prior to TPA challenge and measured after 6 hrs relative to control; assay type: functional; set-up: scale not given: the % may be the effect or the level left
# Procedure, shortened: (§1)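 Female BALB/c mice, 4–5 weeks old, n = 3 per group. Both ears received 30 μL of test solution in DMSO:methylene chloride (20:80) at 50, 100, 150 or 200 mM. Topical TPA (30 μL, 25 μg mL⁻¹) followed 15 min later. Mice were killed at 6 h, and two 6 mm punches per animal were weighed. Controls had vehicle then acetone. Mean ± SD of six experiments in triplicate.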
# [2] = tested on: Mus musculus; experiment: Antiinflammatory activity against TPA-induced ear edema in BALB/c mouse assessed as weight of ear punches at 200 mM administered topically for 15 mins prior to TPA challenge and measured after 48 hrs (reference value: 11.4 +/- 0.3 mg); assay type: functional
# [3] = tested on: Mus musculus; experiment: Antiinflammatory activity against TPA-induced ear edema in BALB/c mouse assessed as decrease in Akt expression in edema at 50 to 200 mM administered topically for 15 mins prior to TPA challenge by immunohistochemical method; assay type: functional, organism-based
# [4] = tested on: Mus musculus; experiment: Antiinflammatory activity against TPA-induced ear edema in BALB/c mouse assessed as decrease in weight of ear punches at 200 mM, po administered 15 mins prior to TPA challenge and measured after 48 hrs relative to control; assay type: functional; set-up: scale not given: the % may be the effect or the level left
# [5] = tested on: Mus musculus; experiment: Antiinflammatory activity against TPA-induced ear edema in BALB/c mouse assessed as weight of ear punches at 200 mM, po administered 15 mins prior to TPA challenge and measured after 3 hrs (reference value: 8.3 +/- 0.1 mg); assay type: functional
# [6] = tested on: Mus musculus; experiment: Antiinflammatory activity against TPA-induced ear edema in BALB/c mouse assessed as decrease in p65 phosphorylation in edema administered topically for 15 mins prior to TPA challenge by immunohistochemical method; assay type: functional, organism-based
# [7] = tested on: Mus musculus; experiment: Antiinflammatory activity against TPA-induced ear edema in BALB/c mouse assessed as decrease in weight of ear punches at 5 mg administered topically for 15 mins prior to TPA challenge and measured after 12 hrs relative to control; assay type: functional; set-up: scale not given: the % may be the effect or the level left
# [8] = tested on: Mus musculus; experiment: Antiinflammatory activity against TPA-induced ear edema in BALB/c mouse assessed as decrease in leucocyte infiltration in edema administered topically for 15 mins prior to TPA challenge and measured after 6 hrs by hematoxylin/eosin staining-based microscopic method; assay type: functional, organism-based
# Procedure, shortened: (§2)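 Female BALB/c mice were pretreated topically at 50–200 mM, then given TPA. Ears were taken at 6 h, fixed in 4% PFA, decalcified in EDTA, paraffin-embedded and sectioned at 4 μm for H&E. Epidermal hyperplasia and dermal leukocyte infiltration were scored in at least five regions at 200×. ANOVA with Dunnett's test.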
# [9] = tested on: Mus musculus; experiment: Antiinflammatory activity against TPA-induced ear edema in BALB/c mouse assessed as decrease in weight of ear punches at 5 mg administered topically for 15 mins prior to TPA challenge and measured after 48 hrs relative to control; assay type: functional; set-up: scale not given: the % may be the effect or the level left
# [10] = tested on: Mus musculus; experiment: Antiinflammatory activity against TPA-induced ear edema in BALB/c mouse assessed as weight of ear punches at 200 mM, po administered 15 mins prior to TPA challenge and measured after 12 hrs (reference value: 12.4 +/- 0.1 mg); assay type: functional
# [11] = tested on: Mus musculus; experiment: Antiinflammatory activity against TPA-induced ear edema in BALB/c mouse assessed as decrease in PI3K p85 phosphorylation in edema administered topically for 15 mins prior to TPA challenge by immunohistochemical method; assay type: functional, organism-based
# [12] = tested on: Mus musculus; experiment: Antiinflammatory activity against TPA-induced ear edema in BALB/c mouse assessed as decrease in PI3K p85 expression in edema at 50 to 200 mM administered topically for 15 mins prior to TPA challenge by immunohistochemical method; assay type: functional, organism-based
# [13] = tested on: Mus musculus; experiment: Antiinflammatory activity against TPA-induced ear edema in BALB/c mouse assessed as decrease in ear punches at 200 mM administered topically for 15 mins prior to TPA challenge and measured after 6 hrs relative to control; assay type: functional; set-up: scale not given: the % may be the effect or the level left; procedure, shortened: as §1
# [14] = tested on: Mus musculus; experiment: Antiinflammatory activity against TPA-induced ear edema in BALB/c mouse assessed as decrease in weight of ear punches at 5 mg administered topically for 15 mins prior to TPA challenge and measured after 6 hrs relative to control; assay type: functional; set-up: scale not given: the % may be the effect or the level left
# [15] = tested on: Mus musculus; experiment: Antiinflammatory activity against TPA-induced ear edema in BALB/c mouse assessed as decrease in weight of ear punches at 200 mM, po administered 15 mins prior to TPA challenge and measured after 24 hrs relative to control; assay type: functional; set-up: scale not given: the % may be the effect or the level left
# [16] = tested on: Mus musculus; experiment: Antiinflammatory activity against TPA-induced ear edema in BALB/c mouse assessed as decrease in 18F-FDG uptake in ears administered topically for 15 mins prior to TPA challenge and measured after 24 hrs by microPET-CT imaging method; assay type: functional, organism-based
# Procedure, shortened: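 CT-guided regions of interest were drawn over the ears, and uptake was expressed as SUVmax and SUVmean. Dosing was 200 mM in DMSO:methylene chloride (20:80) on the ears before topical TPA.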
# [17] = tested on: Mus musculus; experiment: Antiinflammatory activity against TPA-induced ear edema in BALB/c mouse assessed as decrease in ear punches at 50 mM administered topically for 15 mins prior to TPA challenge and measured after 6 hrs relative to control; assay type: functional; set-up: scale not given: the % may be the effect or the level left; procedure, shortened: as §1
# [18] = tested on: Mus musculus; experiment: Antiinflammatory activity against TPA-induced ear edema in BALB/c mouse assessed as weight of ear punches at 200 mM, ip administered 15 mins prior to TPA challenge and measured after 3 hrs (reference value: 8.3 +/- 0.1 mg); assay type: functional
# [19] = tested on: Mus musculus; experiment: Antiinflammatory activity against TPA-induced ear edema in BALB/c mouse assessed as weight of ear punches at 200 mM, ip administered 15 mins prior to TPA challenge and measured after 12 hrs (reference value: 12.4 +/- 0.1 mg); assay type: functional
# [20] = tested on: Mus musculus; experiment: Antiinflammatory activity against TPA-induced ear edema in BALB/c mouse assessed as decrease in weight of ear punches at 5 mg administered topically for 15 mins prior to TPA challenge and measured after 3 hrs relative to control; assay type: functional; set-up: scale not given: the % may be the effect or the level left
# [21] = tested on: Mus musculus; experiment: Antiinflammatory activity against TPA-induced ear edema in BALB/c mouse assessed as weight of ear punches at 200 mM, ip administered 15 mins prior to TPA challenge and measured after 24 hrs (reference value: 12.1 +/- 0.2 mg); assay type: functional
# [22] = tested on: Mus musculus; experiment: Antiinflammatory activity against TPA-induced ear edema in BALB/c mouse assessed as weight of ear punches at 200 mM administered topically for 15 mins prior to TPA challenge and measured after 12 hrs (reference value: 12.4 +/- 0.1 mg); assay type: functional
# [23] = tested on: Mus musculus; experiment: Antiinflammatory activity against TPA-induced ear edema in BALB/c mouse assessed as decrease in COX2 expression in edema administered topically for 15 mins prior to TPA challenge by immunohistochemical method; assay type: functional, organism-based
# [24] = tested on: Mus musculus; experiment: Antiinflammatory activity against TPA-induced ear edema in BALB/c mouse assessed as decrease in IkappaBalpha degradation in edema administered topically for 15 mins prior to TPA challenge by immunohistochemical method; assay type: functional, organism-based
# [25] = tested on: Mus musculus; experiment: Antiinflammatory activity against TPA-induced ear edema in BALB/c mouse assessed as weight of ear punches at 200 mM, ip administered 15 mins prior to TPA challenge and measured after 6 hrs (reference value: 12.5 +/- 0.3 mg); assay type: functional
# [26] = tested on: Mus musculus; experiment: Antiinflammatory activity against TPA-induced ear edema in BALB/c mouse assessed as weight of ear punches at 200 mM administered topically for 15 mins prior to TPA challenge and measured after 3 hrs (reference value: 8.3 +/- 0.1 mg); assay type: functional
# [27] = tested on: Mus musculus; experiment: Antiinflammatory activity against TPA-induced ear edema in BALB/c mouse assessed as decrease in iNOS expression in edema administered topically for 15 mins prior to TPA challenge by immunohistochemical method; assay type: functional, organism-based
# [28] = tested on: Mus musculus; experiment: Antiinflammatory activity against TPA-induced ear edema in BALB/c mouse assessed as decrease in weight of ear punches at 5 mg administered topically for 15 mins prior to TPA challenge and measured after 24 hrs relative to control; assay type: functional; set-up: scale not given: the % may be the effect or the level left
# [29] = tested on: Mus musculus; experiment: Antiinflammatory activity against TPA-induced ear edema in BALB/c mouse assessed as decrease in IkappaBalpha phosphorylation in edema administered topically for 15 mins prior to TPA challenge by immunohistochemical method; assay type: functional, organism-based
# [30] = tested on: Mus musculus; experiment: Antiinflammatory activity against TPA-induced ear edema in BALB/c mouse assessed as weight of ear punches at 200 mM, po administered 15 mins prior to TPA challenge and measured after 6 hrs (reference value: 12.5 +/- 0.3 mg); assay type: functional
# [31] = tested on: Mus musculus; experiment: Antiinflammatory activity against TPA-induced ear edema in BALB/c mouse assessed as decrease in ear punches administered topically for 15 mins prior to TPA challenge and measured after 6 hrs; assay type: functional, organism-based; procedure, shortened: as §1
# [32] = tested on: Mus musculus; experiment: Antiinflammatory activity against TPA-induced ear edema in BALB/c mouse assessed as decrease in epidermal hyperplasia in edema administered topically for 15 mins prior to TPA challenge and measured after 6 hrs by hematoxylin/eosin staining-based microscopic method; assay type: functional, organism-based; procedure, shortened: as §2
# [33] = tested on: Mus musculus; experiment: Antiinflammatory activity against TPA-induced ear edema in BALB/c mouse assessed as decrease in p38 phosphorylation in edema administered topically for 15 mins prior to TPA challenge by immunohistochemical method; assay type: functional, organism-based
# [34] = tested on: Mus musculus; experiment: Antiinflammatory activity against TPA-induced ear edema in BALB/c mouse assessed as decrease in ERK1/2 phosphorylation in edema administered topically for 15 mins prior to TPA challenge by immunohistochemical method; assay type: functional, organism-based
# [35] = tested on: Mus musculus; experiment: Antiinflammatory activity against TPA-induced ear edema in BALB/c mouse assessed as weight of ear punches at 200 mM, ip administered 15 mins prior to TPA challenge and measured after 48 hrs (reference value: 11.4 +/- 0.3 mg); assay type: functional
# [36] = tested on: Mus musculus; experiment: Antiinflammatory activity against TPA-induced ear edema in BALB/c mouse assessed as decrease in Akt phosphorylation in edema administered topically for 15 mins prior to TPA challenge by immunohistochemical method; assay type: functional, organism-based
# [37] = tested on: Mus musculus; experiment: Antiinflammatory activity against TPA-induced ear edema in BALB/c mouse assessed as decrease in ear punches at 100 mM administered topically for 15 mins prior to TPA challenge and measured after 6 hrs relative to control; assay type: functional; set-up: scale not given: the % may be the effect or the level left; procedure, shortened: as §1
# [38] = tested on: Mus musculus; experiment: Antiinflammatory activity against TPA-induced ear edema in BALB/c mouse assessed as weight of ear punches at 200 mM administered topically for 15 mins prior to TPA challenge and measured after 24 hrs (reference value: 12.1 +/- 0.2 mg); assay type: functional
compound,measurement,setting,value
CC1(C)[C@@H](O[C@H]2O[C@H](C(=O)O)[C@@H](O)[C@H](O)[C@H]2O[C@@H]2O[C@H](C(=O)O)[C@@H](O)[C@H](O)[C@H]2O)CC[C@]2(C)[C@H]3C(=O)C=C4[C@@H]5C[C@@](C)(C(=O)O)CC[C@]5(C)CC[C@@]4(C)[C@]3(C)CC[C@@H]12 [GLYCYRRHIZIN],Activity,[1],63%
same,Activity,[2],5.9 mg
same,Activity,[3],Active
same,Activity,[4],64.5%
same,Activity,[5],8 mg
same,Activity,[6],Dose-dependent effect
same,Activity,[7],87.5%
same,Activity,[8],Dose-dependent effect
same,Activity,[9],88.7%
same,Activity,[10],12.1 mg
same,Activity,[11],Dose-dependent effect
same,Activity,[12],Active
same,Activity,[13],87.7%
same,Activity,[14],87.7%
same,Activity,[15],66.7%
same,Activity,[16],Active
same,Activity,[17],31.5%
same,Activity,[18],7.8 mg
same,Activity,[19],14.1 mg
same,Activity,[20],87.1%
same,Activity,[21],13.5 mg
same,Activity,[22],6.1 mg
same,Activity,[23],Dose-dependent effect
same,Activity,[24],Dose-dependent effect
same,Activity,[25],14.6 mg
same,Activity,[26],5.6 mg
same,Activity,[27],Dose-dependent effect
same,Activity,[28],89.9%
same,Activity,[29],Dose-dependent effect
same,Activity,[30],12.3 mg
same,Activity,[31],Dose-dependent effect
same,Activity,[32],Dose-dependent effect
same,Activity,[33],Dose-dependent effect
same,Activity,[34],Dose-dependent effect
same,Activity,[35],13.1 mg
same,Activity,[36],Dose-dependent effect
same,Activity,[37],60.3%
same,Activity,[38],5.9 mg
